The list is not random: actives were taken first. Their share in the collection is about 2.9%.
CHO-K1 Ca antag – nonselective inhibitor or artifact in parental CHO-K1 cells; ATP-induced calcium, Fluo-8 fluorescence; 0.6% of 360,000 active; AID 602250; inhibition, % at 3 µM;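 active = inhibition above a per-plate cutoff, the plate's mean sample inhibition plus 3 SD, cut at about 24% in these data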;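 note: 0% = DMSO plus EC80 ATP and 100% = DMSO alone without ATP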
OX1R antag-1 – blocks the human orexin 1 receptor; AID 434989; O43613; inhibition, % at 5 µM; 0.43% of 330,000 active; CHO/OX1R cells, Fluo-8 calcium fluorescence, orexin A;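 active = inhibition above its plate's threshold, mean inhibition of all tested compounds on the plate plus 3 SD, cut at about 37% in these data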;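 note: 0% = orexin A challenge wells and 100% = SB-334867-A antagonist wells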
Target sequence (O43613 whole entry, looked up): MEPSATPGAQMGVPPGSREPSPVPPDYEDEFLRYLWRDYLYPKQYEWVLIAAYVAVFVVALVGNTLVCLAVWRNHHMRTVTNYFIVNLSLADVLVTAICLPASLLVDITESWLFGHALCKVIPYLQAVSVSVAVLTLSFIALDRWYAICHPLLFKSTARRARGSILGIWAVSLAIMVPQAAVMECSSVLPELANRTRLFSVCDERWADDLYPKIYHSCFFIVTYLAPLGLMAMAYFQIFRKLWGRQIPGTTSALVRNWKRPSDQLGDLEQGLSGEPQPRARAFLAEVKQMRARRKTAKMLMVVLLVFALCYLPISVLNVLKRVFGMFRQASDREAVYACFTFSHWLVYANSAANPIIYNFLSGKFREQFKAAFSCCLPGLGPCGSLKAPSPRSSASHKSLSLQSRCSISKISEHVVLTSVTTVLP
OX1R antag-2 – blocks the human orexin 1 receptor; 1.8% of 330,000 active; inhibition, % at 6.6 µM; OX1R-expressing cells, FRET antagonist read-out; O43613; in the data active = inhibition mostly above about 38%, no sharp cut-off; inactive = mostly below about 40%;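 note: 0% = agonist challenge alone and 100% = reference antagonist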
CHO-K1 Ca ag – nonselective activator or artifact in parental CHO-K1 cells; Fluo-8 calcium fluorescence; scaled to maximal ATP response, vehicle zero; activation, % at 3 µM; 0.48% of 360,000 active; AID 602248; in the data active = activation above about 15%;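 note: untransfected CHO-K1 host cells lacking M1 receptor as counterscreen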
CHO-K1 Ca PAM – nonselective activator or artifact in parental CHO-K1 calcium assay; AID 602247; activation, % at 3 µM; 0.02% of 360,000 active; ATP EC20, Fluo-8 calcium fluorescence; 0% at ATP EC20, 100% at ATP max;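 active = activation above the run cutoff, the mean activation of all test compounds plus 3 SD, cut at about 40% in these data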;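 note: peak over basal fluorescence ratio in a 140 s read after ATP addition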
CHO parental Ca – signal in parental CHO cells, OX1R antagonist counter-screen; inhibition, % at 5.6 µM; parental CHO-K1, ATP-induced calcium, Fluo-8 fluorescence; 0.63% of 330,000 active;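 active = inhibition above that plate's mean sample inhibition plus 3 SD, cut at about 26% in these data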;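 note: 0% = ATP-challenged DMSO wells and 100% = DMSO wells without ATP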
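Test system: untransfected parental CHO cell line; also added: ATP stimulus; dosing: 5.6 µM, single dose; signal: calcium-sensitive Fluo-8 fluorescence; measure: percent inhibition of ATP-evoked calcium rise, normalized to controls; benchmarks: low control ATP plus DMSO, high control DMSO only; replication: one well per compound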
Active calls of the source: *; nt = no result shown.

SMILES | CHO-K1 Ca antag | OX1R antag-1 | OX1R antag-2 | CHO-K1 Ca ag | CHO-K1 Ca PAM | CHO parental Ca
COc1ccccc1-c1nnc(-c2ccc(C)cc2)o1 | 2 | -27 | 31 | 0 | -7 | -16
CCOc1ccc(NS(=O)(=O)c2ccc(C(=O)NCc3ccccn3)cc2)cc1 | 1 | 3 | 13 | 21* | -8 | 7
Cc1cc(C)c(OCCNCc2ccccc2)c(C)c1 | -8 | -21 | -9 | 20* | 23 | -18
O=C(Nc1ccc(S(=O)(=O)Nc2ncccn2)cc1)c1ccc2ncsc2c1 | -4 | 6 | -1 | 1 | 15 | 3
CCOc1cc(CNn2cnnc2)cc(Cl)c1OCC(=O)NC(C)(C)C | -10 | 6 | 31 | 0 | 14 | -1
COc1cc(/C=C/C(=O)OCC(=O)N2c3ccccc3NC(=O)C2(C)C)cc(OC)c1OC | -8 | 12 | 39* | 9 | 7 | -8
O=C(CCCN1C(=O)/C(=C/c2ccccc2Cl)SC1=S)Nc1ccccn1 | -10 | -29 | 18 | 1 | 16 | -24
COc1ccc(C=O)cc1OS(=O)(=O)c1ccc(NC(C)=O)cc1 | 6 | 7 | 6 | 3 | 12 | 5
CC1(C)Cc2c(sc(NC(=O)c3ccc(Br)o3)c2C#N)CO1 | 25* | -32 | 17 | 0 | -8 | -20
CC(C)n1c(NCCc2ccccc2)nc2c1c(=O)n(C)c(=O)n2C | 8 | 7 | 27 | 4 | 7 | 39*
Cc1ccc(-n2nc(C)c3c2OC(N)=C(C#N)C3c2ccc(C)o2)cc1 (stereo not drawn) | -2 | -19 | 19 | 0 | -7 | -10
NC(=S)N/N=C/c1ccc(-c2ccc([N+](=O)[O-])cc2)o1 | -12 | -10 | 21 | 1 | 15 | -6
CC(C)CNC(=O)NC(=O)COC(=O)Cn1cnc2ccccc2c1=O | -1 | -8 | -13 | 0 | -2 | -1
Cc1ccc(OCc2nnc(SC(C)C(=O)O)n2-c2ccccc2)cc1 (stereo not drawn) | -6 | 1 | 0 | 1 | 5 | -5
O=C(Nc1ccc(Cl)c(Cl)c1)Nc1nccs1 | 34* | 25 | 18 | 11 | -24 | 22
Cc1ccc(S(=O)(=O)N2[C@@H](c3ccccc3)C(C(=O)O)=CC[C@H]2c2ccc(C(C)C)cc2)cc1 | -11 | -16 | 36 | 0 | 7 | -18
CC(C)Cc1csc(NC(=O)c2ccc(Br)cc2)c1C(=O)O | 0 | -6 | 59 | 1 | 6 | 2
COC(=O)c1c(NC(=O)CSc2ccccc2N)sc(C)c1C | 18 | -47 | 30 | -1 | -12 | -20
COc1cccc(/C=C2\NC(=O)NC2=O)c1O | -9 | -10 | 13 | 1 | 15 | -4
COc1ccccc1-c1cccc([C@@H]2C[C@H]3[C@H](CON3C)CN2C(=O)C(C)(C)C)c1 | -11 | nt | nt | 1 | 29 | nt
Cc1ccccc1Nc1c([N+](=O)[O-])cncc1[N+](=O)[O-] | 0 | 2 | 63* | 0 | -13 | -5
N#C/C(C(=O)NCc1ccccc1)=C1/N=C(NC(=O)c2ccco2)c2ccccc21 | -4 | -13 | 14 | 17* | 18 | -3
Cc1ccc(N(CC(O)CN2CCOCC2)S(=O)(=O)c2ccc([N+](=O)[O-])cc2)cc1 (stereo not drawn) | -6 | -20 | 38* | 0 | 14 | -21
COc1ccc(/C=C(\NC(=O)c2ccco2)C(=O)NCCc2nc3ccccc3[nH]2)cc1 | -8 | 32 | 46* | 1 | 15 | -23
CC1CCN(C(=O)COC(=O)CSc2ccc(C(N)=O)cc2[N+](=O)[O-])CC1 | -8 | -18 | 63* | 3 | 4 | -18
COc1ccc(S(=O)(=O)N2CCC(C(=O)NN3CCCCC3)CC2)cc1OC | -14 | -8 | 1 | 0 | 5 | -1
CC1CCN(C2=C(NS(=O)(=O)c3ccc(Br)cc3)C(=O)c3ccccc3C2=O)CC1 | -12 | -36 | 56* | 0 | -27 | -26
S=c1[nH]cnc2sc(Nc3ccccc3)nc12 | -12 | nt | nt | 0 | -17 | nt

Assay outcomes from PubChem.
